# Reference: ChEMBL document CHEMBL3826935, “Synthesis and Pharmacology of (Pyridin-2-yl)methanol Derivatives as Novel and Selective Transient Receptor Potential Vanilloid 3 Antagonists” (J Med Chem, 2016)
# Columns and labels:
# [1] = Oral bioavailability in rat at 2 mg/kg; assay type: ADME, organism-based; conditions: in vivo
# Method in brief: (§1)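 Rat pharmacokinetics: iv dose 1 mg/kg; po dose 1 or 2 mg/kg depending on compound. AUC taken over 0–8 h. Unbound parameters calculated using plasma free fraction.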
# Liver microsome = test: Unbound intrinsic clearance in human liver microsomes after 5 hrs by LC-MS/MS analysis; assay type: ADME
# Method in brief: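 Microsomal stability run in an automated high-throughput plate format. Intrinsic clearance corrected for nonspecific microsomal binding using measured unbound fraction (fu,mic), reported as unbound Clint in L/h/kg.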
# [2] = target: Voltage-gated inwardly rectifying potassium channel KCNH2 (Homo sapiens, UniProt Q12809); test: Binding affinity to human ERG at 10 uM
# Method in brief: (§2)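 Selectivity screen at 10 µM across CEREP and internal target panels. Readout is percent binding, with 50% as the threshold.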
# Rattus norvegicus [3] = test: Toxicity in chronic constriction injury Sprague-Dawley rat model of neuropathic pain assessed as behavioral changes at 10 to 100 mg/kg, po; assay type: organism-based; conditions: in vivo
# [4] = target: Voltage-dependent L-type calcium channel subunit alpha-1C (Homo sapiens, UniProt Q13936); test: Binding affinity to Cav1.2 (unknown origin) at 10 uM; method in brief: as §2
# Chain of Voltage-dependent L-type calcium channel subunit alpha-1C (Q13936 whole entry): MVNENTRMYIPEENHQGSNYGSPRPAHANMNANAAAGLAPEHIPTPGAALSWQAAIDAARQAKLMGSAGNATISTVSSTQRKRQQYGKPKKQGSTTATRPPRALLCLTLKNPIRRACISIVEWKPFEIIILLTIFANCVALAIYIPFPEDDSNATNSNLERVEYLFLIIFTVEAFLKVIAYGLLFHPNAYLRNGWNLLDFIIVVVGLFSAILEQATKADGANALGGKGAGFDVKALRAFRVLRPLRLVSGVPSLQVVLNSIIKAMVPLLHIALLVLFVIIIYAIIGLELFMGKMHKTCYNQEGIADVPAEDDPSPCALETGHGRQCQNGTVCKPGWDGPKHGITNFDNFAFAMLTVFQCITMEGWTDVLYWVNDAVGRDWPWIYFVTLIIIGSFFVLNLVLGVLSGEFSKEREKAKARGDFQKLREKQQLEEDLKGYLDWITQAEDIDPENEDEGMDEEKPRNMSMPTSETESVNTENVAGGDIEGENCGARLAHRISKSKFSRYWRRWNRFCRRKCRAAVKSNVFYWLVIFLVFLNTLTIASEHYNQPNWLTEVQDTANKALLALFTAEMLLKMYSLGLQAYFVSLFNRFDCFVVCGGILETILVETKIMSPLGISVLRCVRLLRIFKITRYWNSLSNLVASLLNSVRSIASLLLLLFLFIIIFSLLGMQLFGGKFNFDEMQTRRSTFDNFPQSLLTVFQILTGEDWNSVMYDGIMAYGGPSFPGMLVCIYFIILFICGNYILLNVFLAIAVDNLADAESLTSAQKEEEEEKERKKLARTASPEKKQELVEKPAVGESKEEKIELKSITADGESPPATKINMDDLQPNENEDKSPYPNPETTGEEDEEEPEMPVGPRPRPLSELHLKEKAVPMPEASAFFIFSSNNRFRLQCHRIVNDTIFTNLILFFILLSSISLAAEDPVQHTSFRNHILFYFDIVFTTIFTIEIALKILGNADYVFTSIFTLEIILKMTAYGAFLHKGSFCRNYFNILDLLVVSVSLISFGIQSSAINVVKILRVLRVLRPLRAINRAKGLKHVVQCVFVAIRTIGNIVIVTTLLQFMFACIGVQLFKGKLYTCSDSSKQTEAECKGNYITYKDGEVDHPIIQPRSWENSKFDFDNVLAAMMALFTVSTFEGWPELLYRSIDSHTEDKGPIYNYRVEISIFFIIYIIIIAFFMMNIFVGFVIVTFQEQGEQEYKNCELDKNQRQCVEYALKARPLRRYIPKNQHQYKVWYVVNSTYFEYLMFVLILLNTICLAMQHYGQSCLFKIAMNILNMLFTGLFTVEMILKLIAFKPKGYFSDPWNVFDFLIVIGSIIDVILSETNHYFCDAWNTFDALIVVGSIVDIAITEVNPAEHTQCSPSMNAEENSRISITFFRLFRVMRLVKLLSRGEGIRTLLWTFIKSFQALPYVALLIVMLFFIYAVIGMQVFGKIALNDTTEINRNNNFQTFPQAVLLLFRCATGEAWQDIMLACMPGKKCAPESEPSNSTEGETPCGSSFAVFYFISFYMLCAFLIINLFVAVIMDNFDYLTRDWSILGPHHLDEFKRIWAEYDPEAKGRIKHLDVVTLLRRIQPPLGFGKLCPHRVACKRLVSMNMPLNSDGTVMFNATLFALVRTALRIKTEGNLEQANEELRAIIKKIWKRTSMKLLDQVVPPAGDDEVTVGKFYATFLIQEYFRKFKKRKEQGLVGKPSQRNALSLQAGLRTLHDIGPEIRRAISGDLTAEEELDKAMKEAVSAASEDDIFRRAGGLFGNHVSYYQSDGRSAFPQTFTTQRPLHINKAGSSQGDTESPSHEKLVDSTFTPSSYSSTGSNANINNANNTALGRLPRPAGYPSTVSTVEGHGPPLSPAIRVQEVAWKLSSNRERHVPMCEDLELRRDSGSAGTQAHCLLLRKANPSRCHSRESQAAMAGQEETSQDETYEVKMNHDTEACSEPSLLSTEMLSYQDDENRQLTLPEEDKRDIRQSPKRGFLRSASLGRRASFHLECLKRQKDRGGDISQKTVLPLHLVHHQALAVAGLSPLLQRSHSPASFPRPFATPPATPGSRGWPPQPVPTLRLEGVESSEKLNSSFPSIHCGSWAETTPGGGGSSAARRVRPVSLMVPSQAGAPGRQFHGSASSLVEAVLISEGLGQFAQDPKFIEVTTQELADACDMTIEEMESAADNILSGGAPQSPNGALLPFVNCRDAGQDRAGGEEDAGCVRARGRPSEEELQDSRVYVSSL
# Rattus norvegicus [5] = test: Toxicity in sciatic nerve ligation Sprague-Dawley rat model of neuropathic pain assessed as behavioral changes at 10 to 100 mg/kg, po; assay type: organism-based; conditions: in vivo
# [6] = Cmax in rat at 1 mg/kg, iv or 2 mg/kg, po; assay type: ADME, organism-based; conditions: in vivo; method in brief: as §1
# [7] = Volume of distribution at steady state in rat at 1 mg/kg, iv or 2 mg/kg, po; assay type: ADME, organism-based; conditions: in vivo, read-out: Vdss; method in brief: as §1
# Rattus norvegicus [8] = test: Toxicity in sciatic nerve ligation Sprague-Dawley rat model of neuropathic pain assessed as overt impairments at 10 to 100 mg/kg, po; assay type: organism-based; conditions: in vivo
# [9] = target: T1, Transient receptor potential cation channel subfamily V member 3 (Homo sapiens) (UniProt Q8NET8); test: (§3) Antagonist activity at human TRPV3 expressed in recombinant HEK293 cells assessed as inhibition of 2-APB induced calcium flux by FLIPR analysis; assay type: cell-based
# T1 sequence (whole entry): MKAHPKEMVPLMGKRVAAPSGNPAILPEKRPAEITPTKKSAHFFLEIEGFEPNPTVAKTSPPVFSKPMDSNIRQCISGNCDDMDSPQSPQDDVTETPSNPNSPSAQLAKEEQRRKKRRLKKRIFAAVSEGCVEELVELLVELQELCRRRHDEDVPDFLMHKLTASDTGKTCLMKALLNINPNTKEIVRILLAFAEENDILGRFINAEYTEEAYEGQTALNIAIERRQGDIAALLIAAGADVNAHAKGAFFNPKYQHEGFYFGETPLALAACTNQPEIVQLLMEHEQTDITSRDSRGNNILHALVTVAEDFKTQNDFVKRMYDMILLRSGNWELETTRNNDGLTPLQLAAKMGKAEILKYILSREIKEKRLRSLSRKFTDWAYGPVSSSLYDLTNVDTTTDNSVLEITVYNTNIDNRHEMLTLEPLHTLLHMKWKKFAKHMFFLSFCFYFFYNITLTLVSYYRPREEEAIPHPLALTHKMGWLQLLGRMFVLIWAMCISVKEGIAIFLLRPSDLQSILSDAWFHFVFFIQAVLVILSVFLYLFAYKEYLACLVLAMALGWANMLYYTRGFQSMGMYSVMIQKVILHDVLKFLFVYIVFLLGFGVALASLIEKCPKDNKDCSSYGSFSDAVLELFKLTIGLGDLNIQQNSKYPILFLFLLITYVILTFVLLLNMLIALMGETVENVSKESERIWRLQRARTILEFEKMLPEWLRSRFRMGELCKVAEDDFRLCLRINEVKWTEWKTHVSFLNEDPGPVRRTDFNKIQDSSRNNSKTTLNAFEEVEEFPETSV
# Method in brief: (§4)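 HEK293 cells stably expressing human TRPV3 (I25V variant), plated the day before in DMEM + 10% FBS at 37 °C, 5% CO2. Calcium 4 dye loaded in Ca/Mg-free HEPES D-PBS pH 7.4 for 1–2 h at room temperature. Compound dilutions added with 3 min baseline, then 2-APB at 60 µM final; Ca2+ flux read 3 min on FLIPR. Kb from at least duplicates, averaged across independent runs.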
# [10] = target: T2, Transient receptor potential cation channel subfamily V member 3 (Homo sapiens, UniProt Q8NET8); test: as §3; assay type: cell-based; method in brief: as §4
# T2 sequence (Q8NET8 whole entry): T1 sequence (whole entry)
# Rattus norvegicus [11] = test: Antiallodynic activity in Sprague-Dawley rat reserpine model of central pain assessed as increase in reserpine induced muscle pressure threshold at 10 to 100 mg/kg, po measured at 1 hr post dosing; assay type: functional, organism-based
# Rattus norvegicus [12] = test: Toxicity in Sprague-Dawley rat reserpine model of central pain assessed as overt impairments at 10 to 100 mg/kg, po; assay type: organism-based; conditions: in vivo
# [13] = target: Transient receptor potential cation channel subfamily V member 1 (Homo sapiens) (UniProt Q8NER1); test: Binding affinity to TRPV1 (unknown origin) at 10 uM; method in brief: as §2
# Chain of Transient receptor potential cation channel subfamily V member 1 (Homo sapiens) (Q8NER1 whole entry): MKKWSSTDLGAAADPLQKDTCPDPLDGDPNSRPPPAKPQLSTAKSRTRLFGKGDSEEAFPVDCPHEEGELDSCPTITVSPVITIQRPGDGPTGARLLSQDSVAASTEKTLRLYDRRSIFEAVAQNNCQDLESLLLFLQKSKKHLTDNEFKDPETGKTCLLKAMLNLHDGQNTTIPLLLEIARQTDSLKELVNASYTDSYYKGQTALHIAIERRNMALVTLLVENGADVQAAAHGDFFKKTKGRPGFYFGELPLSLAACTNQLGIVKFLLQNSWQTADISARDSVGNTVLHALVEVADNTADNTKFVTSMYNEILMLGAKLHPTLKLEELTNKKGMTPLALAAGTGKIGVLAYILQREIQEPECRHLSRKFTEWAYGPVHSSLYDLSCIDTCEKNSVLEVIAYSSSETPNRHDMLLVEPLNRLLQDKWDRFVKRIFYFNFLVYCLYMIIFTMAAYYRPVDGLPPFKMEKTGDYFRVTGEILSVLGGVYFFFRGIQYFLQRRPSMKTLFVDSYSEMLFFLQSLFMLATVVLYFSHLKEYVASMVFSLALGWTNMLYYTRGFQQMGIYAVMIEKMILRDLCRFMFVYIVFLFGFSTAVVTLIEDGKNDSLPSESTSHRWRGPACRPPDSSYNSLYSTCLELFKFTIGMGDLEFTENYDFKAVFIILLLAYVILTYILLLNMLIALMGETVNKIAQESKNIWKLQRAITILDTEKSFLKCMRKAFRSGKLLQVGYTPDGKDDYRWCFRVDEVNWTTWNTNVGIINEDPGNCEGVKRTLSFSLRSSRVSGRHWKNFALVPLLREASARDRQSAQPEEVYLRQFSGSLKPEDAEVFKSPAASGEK
# [14] = target: T1, Transient receptor potential cation channel subfamily V member 3 (Homo sapiens); test: Binding affinity to TRPV3 (unknown origin) at 10 uM
# [15] = Ratio of drug level in plasma to brain in Sprague-Dawley rat; assay type: ADME, cell-free; conditions: in vivo
# Rattus norvegicus [16] = test: Toxicity in Sprague-Dawley rat reserpine model of central pain assessed as behavioral changes at 10 to 100 mg/kg, po; assay type: organism-based; conditions: in vivo
# [17] = target: Voltage-dependent T-type calcium channel subunit alpha-1H (Homo sapiens) (UniProt O95180); test: Binding affinity to Cav3.2 (unknown origin) at 10 uM; method in brief: as §2
# [18] = target: Sodium channel protein type 5 subunit alpha (Homo sapiens, UniProt Q14524); test: Binding affinity to Nav1.5 (unknown origin) at 10 uM; method in brief: as §2
# Chain of Sodium channel protein type 5 subunit alpha (Q14524 whole entry): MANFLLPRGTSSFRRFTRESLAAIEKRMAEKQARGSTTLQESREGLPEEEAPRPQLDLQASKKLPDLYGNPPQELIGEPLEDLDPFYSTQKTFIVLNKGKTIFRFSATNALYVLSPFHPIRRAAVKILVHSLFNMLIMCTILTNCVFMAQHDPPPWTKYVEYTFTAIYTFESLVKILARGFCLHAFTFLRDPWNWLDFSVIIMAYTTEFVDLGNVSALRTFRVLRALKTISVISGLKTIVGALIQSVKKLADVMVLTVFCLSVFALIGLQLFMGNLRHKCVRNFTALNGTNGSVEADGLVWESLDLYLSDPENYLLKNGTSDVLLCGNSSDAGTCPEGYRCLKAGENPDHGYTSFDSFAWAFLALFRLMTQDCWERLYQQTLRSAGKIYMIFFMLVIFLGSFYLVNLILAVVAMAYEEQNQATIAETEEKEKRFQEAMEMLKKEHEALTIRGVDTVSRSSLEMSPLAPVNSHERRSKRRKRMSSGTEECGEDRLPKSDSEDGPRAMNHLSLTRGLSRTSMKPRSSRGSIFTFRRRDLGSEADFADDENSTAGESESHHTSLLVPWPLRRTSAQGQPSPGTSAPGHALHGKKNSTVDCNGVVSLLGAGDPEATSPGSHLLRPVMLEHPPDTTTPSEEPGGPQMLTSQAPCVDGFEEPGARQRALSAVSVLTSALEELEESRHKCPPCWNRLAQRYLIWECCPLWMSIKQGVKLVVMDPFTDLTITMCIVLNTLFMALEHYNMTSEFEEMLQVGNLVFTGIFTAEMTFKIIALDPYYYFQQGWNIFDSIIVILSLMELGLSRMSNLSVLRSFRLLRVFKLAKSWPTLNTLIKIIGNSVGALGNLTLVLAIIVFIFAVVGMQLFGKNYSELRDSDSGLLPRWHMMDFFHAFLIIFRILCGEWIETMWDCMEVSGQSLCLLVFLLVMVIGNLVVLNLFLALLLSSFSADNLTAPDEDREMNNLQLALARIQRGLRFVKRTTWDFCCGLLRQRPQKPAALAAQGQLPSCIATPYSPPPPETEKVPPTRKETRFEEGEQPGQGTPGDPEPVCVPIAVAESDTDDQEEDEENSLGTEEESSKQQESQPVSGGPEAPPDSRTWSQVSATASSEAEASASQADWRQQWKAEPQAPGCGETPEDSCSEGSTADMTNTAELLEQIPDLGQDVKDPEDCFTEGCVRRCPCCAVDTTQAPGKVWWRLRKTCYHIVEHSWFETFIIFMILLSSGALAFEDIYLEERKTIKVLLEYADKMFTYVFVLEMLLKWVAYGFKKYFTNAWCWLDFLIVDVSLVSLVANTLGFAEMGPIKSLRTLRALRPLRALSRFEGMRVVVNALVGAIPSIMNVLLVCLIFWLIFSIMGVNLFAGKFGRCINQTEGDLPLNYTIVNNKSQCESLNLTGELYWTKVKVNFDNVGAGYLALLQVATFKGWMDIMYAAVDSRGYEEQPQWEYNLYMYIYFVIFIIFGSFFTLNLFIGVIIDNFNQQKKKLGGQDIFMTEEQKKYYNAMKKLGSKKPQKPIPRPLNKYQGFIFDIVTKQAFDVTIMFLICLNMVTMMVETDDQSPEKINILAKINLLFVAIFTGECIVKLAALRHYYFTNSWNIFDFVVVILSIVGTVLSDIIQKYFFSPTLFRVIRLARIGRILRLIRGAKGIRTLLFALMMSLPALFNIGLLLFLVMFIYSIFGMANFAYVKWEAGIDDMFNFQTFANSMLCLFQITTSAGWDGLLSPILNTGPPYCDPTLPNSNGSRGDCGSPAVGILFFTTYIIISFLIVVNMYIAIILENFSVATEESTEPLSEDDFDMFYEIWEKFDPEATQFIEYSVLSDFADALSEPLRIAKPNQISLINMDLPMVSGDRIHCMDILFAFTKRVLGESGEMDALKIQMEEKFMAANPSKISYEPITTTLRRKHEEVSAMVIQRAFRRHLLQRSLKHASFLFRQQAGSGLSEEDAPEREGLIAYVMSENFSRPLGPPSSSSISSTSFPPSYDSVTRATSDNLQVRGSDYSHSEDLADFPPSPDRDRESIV
# [19] = Fraction unbound in human plasma; assay type: ADME, cell-free
# [20] = AUC(0 to 8 hrs) in rat at 2 mg/kg, po; assay type: ADME, organism-based; set-up: time < 6 hr, dose 2 mg/kg, route oral; conditions: in vivo; method in brief: as §1
# [21] = target: T1, Transient receptor potential cation channel subfamily V member 3 (Homo sapiens); test: Antagonist activity at human TRPV3 expressed in recombinant HEK293 cells assessed as free plasma level adjusted concentration for inhibition of 2-APB induced calcium flux by FLIPR analysis; assay type: cell-based
# Method in brief: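 FLIPR Kb from the 2-APB (60 µM final) Ca2+ flux assay in human TRPV3 HEK293 cells, converted to an unbound value using the measured free fraction in plasma.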
# [22] = target: T2, Transient receptor potential cation channel subfamily V member 3; test: Antagonist activity at human TRPV3 expressed in recombinant HEK293 cells assessed as inhibition of 2-APB induced currents by patch-clamp electrophysiological assay; assay type: cell-based
# Rattus norvegicus [23] = test: Antiallodynic activity in po dosed chronic constriction injury Sprague-Dawley rat model of neuropathic pain assessed as attenuation of mechanical allodynia induced by von Frey hair stimulation to the ipsilateral hind paw; assay type: functional, organism-based
# Method in brief: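 Rat neuropathic pain models dosed orally. Mechanical allodynia measured by von Frey stimulation of the injured ipsilateral paw, with a 15 g threshold taken as maximal possible effect and results expressed as %MPE. Vehicle 10% DMSO in PEG; n = 6 per group.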
# [24] = […] plasma clearance in rat at 1 mg/kg, iv; assay type: ADME, organism-based; conditions: read-out: CL free (converted); method in brief: as §1
# Rattus norvegicus [25] = species on record: Rattus norvegicus; test: Cardiotoxicity in rat assessed as increase in cardiac contractility at plasma concentration of 4.7 ug/ml; assay type: toxicity, organism-based
# Rattus norvegicus [26] = test: Unbound AUC(0 to 8 hrs) in rat at 2 mg/kg, po; assay type: ADME, organism-based; conditions: in vivo; method in brief: as §1
# [27] = Half life in rat at 1 mg/kg, iv; assay type: ADME, organism-based; conditions: in vivo; method in brief: as §1
smiles,measurement,setting,value
C[C@]1(O)C[C@](c2cc(C(F)(F)F)ccn2)([C@H](O)c2ccccn2)C1 (mixture of isomers),bioavailability,[1],26%
same,CL free,Liver microsome,33 mL/min/kg
same,Activity,[2],< 50%
same,Activity,Rattus norvegicus [3],Non-toxic
same,Activity,[4],< 50%
same,Activity,Rattus norvegicus [5],Non-toxic
same,Cmax,[6],190 ng/mL
same,Vd,[7],1.4 L/kg
same,Activity,Rattus norvegicus [8],Non-toxic
same,Kb,[9],560 nM
same,IC50,[10],930 nM
same,Activity,Rattus norvegicus [11],Dose-dependent effect
same,Activity,Rattus norvegicus [12],Non-toxic
same,Activity,[13],< 50%
same,Activity,[14],> 50%
same,Ratio,[15],1
same,Activity,Rattus norvegicus [16],Non-toxic
same,Activity,[17],< 50%
same,Activity,[18],< 50%
same,fraction unbound,[19],0.89
same,AUC(0-t) at 6 h,[20],380 ng·h/mL
same,Kb,[21],620 nM
same,IC50,[22],380 nM
same,Activity,Rattus norvegicus [23],Dose-dependent effect
same,EC50,Rattus norvegicus [23],11 µmol
same,clearance,[24],41.7 mL/min/kg
same,Activity,Rattus norvegicus [25],Non-toxic
same,fAUC,Rattus norvegicus [26],240 ng·h/mL
same,half-life,[27],30 min
